Assay results reported in ChEMBL document CHEMBL2202972, “Synthesis and biological evaluation of 2-substituted-4-(3',4',5'-trimethoxyphenyl)-5-aryl thiazoles as anticancer agents” (Bioorg Med Chem, 2012).
The source made the active and inactive calls. The rule behind the calls is not given here.

Legend:
[1] = tested on: A549; test: Resistance ratio of IC50 for human taxol-resistant A549-T12 cells expressing tubulin mutant gene to IC50 for human A549 cells; type: functional
[2] = tested on: LoVo; test: Resistance ratio of IC50 for human doxorubicin-resistant LoVo/DX cells overexpressing P-glycoprotein to IC50 for human LoVo cells; type: functional
[3] = tested on: HeLa; test: Downregulation of Xiap expression in human HeLa cells at 250 to 500 nM after 24 hrs by Western blot analysis; type: functional, cell-based
In short: (§1)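 HeLa cells treated for 24 or 48 h, washed twice with ice-cold PBS and lysed on ice 30 min; lysates spun at 15000 ×g, 4 °C. Protein (20 μg) resolved by SDS–PAGE on 7.5–15% gels and blotted to PVDF. Specific primary antibodies for 2 h at room temperature, then peroxidase secondary for 60 min, ECL detection. Membranes stripped and reprobed for β-actin as loading control.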

[4] = tested on: HeLa; test: Induction of apoptosis in human HeLa cells assessed as appearance of cleaved caspase-8 protein at 250 to 500 nM after 24 to 48 hrs by Western blot analysis; type: functional, cell-based; in short: as §1
[5] = tested on: HeLa; test: Induction of apoptosis in human HeLa cells assessed as mitochondrial polarization; type: functional, cell-based
[6] = tested on: HeLa; test: Induction of apoptosis in human HeLa cells assessed as effect on caspase-9 activation at 250 to 500 nM after 24 to 48 hrs by Western blot analysis; type: functional, cell-based; in short: as §1
[7] = tested on: HeLa; test: Induction of apoptosis in human HeLa cells assessed as increase in caspase-3-mediated PARP cleavage at 250 to 500 nM after 24 to 48 hrs by Western blot analysis; type: functional, cell-based; in short: as §1
[8] = tested on: HeLa; test: Downregulation of cyclin B expression in human HeLa cells at 250 to 500 nM after 48 hrs by Western blot analysis; type: functional, cell-based; in short: as §1
[9] = tested on: HeLa; test: Effect on cyclin B expression in human HeLa cells at 250 to 500 nM after 24 hrs by Western blot analysis; type: functional, cell-based; in short: as §1
[10] = molecular target: T1, M-phase inducer phosphatase 3 (Homo sapiens) (UniProt P30307); test: Induction of cdc25C phosphorylation in human HeLa cells assessed as cdc2 kinase dephosphorylation at Tyr15 in human HeLa cells at 250 to 500 nM after 24 to 48 hrs by Western blot analysis; type: cell-based; in short: as §1
T1 sequence (whole entry): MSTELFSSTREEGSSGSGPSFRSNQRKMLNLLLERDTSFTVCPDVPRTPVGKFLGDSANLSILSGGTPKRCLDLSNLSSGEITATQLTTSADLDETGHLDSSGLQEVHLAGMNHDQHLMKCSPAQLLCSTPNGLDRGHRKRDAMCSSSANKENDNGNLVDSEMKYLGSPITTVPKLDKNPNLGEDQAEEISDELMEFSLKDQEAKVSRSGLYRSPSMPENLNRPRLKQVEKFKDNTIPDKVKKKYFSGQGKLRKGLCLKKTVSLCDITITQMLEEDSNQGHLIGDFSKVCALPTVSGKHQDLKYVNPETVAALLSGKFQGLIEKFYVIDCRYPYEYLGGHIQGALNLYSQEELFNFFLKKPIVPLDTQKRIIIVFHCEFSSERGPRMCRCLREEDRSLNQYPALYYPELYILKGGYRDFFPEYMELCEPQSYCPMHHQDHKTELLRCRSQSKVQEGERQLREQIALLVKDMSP

[11] = molecular target: T1, M-phase inducer phosphatase 3 (Homo sapiens); test: Induction of cdc25C phosphorylation in human HeLa cells at 250 to 500 nM after 24 to 48 hrs by Western blot analysis; type: cell-based; in short: as §1
[12] = tested on: Jurkat; test: Cell cycle arrest in human Jurkat cells assessed as decrease in accumulation of cells at S phase after 24 hrs by propidium iodide staining based flow cytometric analysis; type: functional
In short: (§2)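 HeLa or Jurkat cells (5 × 10⁵, exponential growth) treated 24 h with 31–500 nM compound. Cells fixed in ice-cold 70% ethanol, treated with lysis buffer containing RNase A and 0.1% Triton X-100, then stained with propidium iodide. DNA content measured by flow cytometry to give phase distribution. Mean ± SEM of three independent experiments.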

[13] = tested on: Jurkat; test: Cell cycle arrest in human Jurkat cells assessed as accumulation of cells at G2/M phase after 24 hrs by propidium iodide staining based flow cytometric analysis; type: functional; in short: as §2
[14] = tested on: HeLa; test: Cell cycle arrest in human HeLa cells assessed as decrease in accumulation of cells at G1 phase after 24 hrs by propidium iodide staining based flow cytometric analysis; type: functional; in short: as §2
[15] = tested on: HeLa; test: Cell cycle arrest in human HeLa cells assessed as decrease in accumulation of cells at S phase after 24 hrs by propidium iodide staining based flow cytometric analysis; type: functional; in short: as §2
[16] = species on record: Bos taurus; test: Displacement of [3H]colchicine from tubulin in bovine brain at 5 uM DEAE-cellulose filter method
[17] = Inhibition of bovine brain tubulin polymerization preincubated for 15 mins by turbidimetric analysis; parameters: species or system Bos taurus
In short: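 Bovine brain tubulin (10 μM) in glutamate buffer preincubated with varying compound concentrations for 15 min at 30 °C, then chilled to 0 °C. GTP 0.4 mM added and mixtures warmed to 30 °C in a spectrophotometer; assembly followed by turbidity at 350 nm.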

[18] = Antiproliferative activity against human taxol-resistant A549-T12 cells expressing tubulin mutant gene after 72 hrs by MTT assay; type: functional, cell-based; settings: A549, 72 h
In short: (§3)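 Resistant sublines cultured under selection: LoVo^Doxo (doxorubicin-resistant LoVo subclone) in complete Ham's F12 with doxorubicin 0.1 μg/mL; A549-T12 in complete DMEM with taxol 12 nM. Seeded at 8 × 10³ per well, 18 h preincubation, then 72 h compound exposure at 37 °C. MTT read-out.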

[19] = Antiproliferative activity against human doxorubicin-resistant LoVo/DX cells overexpressing P-glycoprotein after 72 hrs by MTT assay; type: functional, cell-based; in short: as §3
[20] = tested on: LoVo; test: Antiproliferative activity against human LoVo cells after 72 hrs by MTT assay; type: functional, cell-based
In short: (§4)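 Cells seeded at 8 × 10³ per well and incubated 18 h at 37 °C, 5% CO₂, then exposed to a range of compound concentrations for 72 h at 37 °C. Jurkat and HL-60 were grown in RPMI-1640, the others in DMEM, with penicillin, streptomycin and 10% FBS. DMSO stocks (10 mM); DMSO ≤0.25% final. Viability by MTT. […] Mean ± SE of ≥3 independent experiments.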

[21] = tested on: PBL; test: Growth inhibition of PHA-stimulated human PBL after 72 hrs by MTT assay; type: functional
[22] = tested on: Jurkat; test: Ratio of compound IC50 to CA-4 IC50 for human Jurkat cells after 72 hrs by MTT assay; type: functional
[23] = tested on: HL-60; test: Ratio of compound IC50 to CA-4 IC50 for human HL60 cells after 72 hrs by MTT assay; type: functional
[24] = tested on: HeLa; test: Ratio of compound IC50 to CA-4 IC50 for human HeLa cells after 72 hrs by MTT assay; type: functional
[25] = tested on: MCF7; test: Ratio of CA-4 IC50 to compound IC50 for human MCF7 cells after 72 hrs by MTT assay; type: functional
[26] = tested on: HT-29; test: Antiproliferative activity against human HT-29 cells after 72 hrs by MTT assay; type: functional, cell-based; settings: HT-29, 72 h
[27] = tested on: Jurkat; test: Antiproliferative activity against human Jurkat cells after 72 hrs by MTT assay; type: functional, cell-based; in short: as §4
[28] = tested on: HeLa; test: Induction of survivin phosphorylation at Thr34 in human HeLa cells at 250 to 500 nM after 24 to 48 hrs by Western blot analysis

CCOc1ccc(-c2sc(NC)nc2-c2cc(OC)c(OC)c(OC)c2)cc1
Ratio IC50 [1]: 0.5 | Ratio IC50 [2]: 0.5 | Activity [3]: Active | Activity [4]: Active | Activity [5]: Active | Activity [6]: inactive | Activity [7]: Active | Activity [8]: Active | Activity [9]: inactive | Activity [10]: Active | Activity [11]: Active | Activity [12]: Dose-dependent effect | Activity [13]: Dose-dependent effect | Activity [14]: Dose-dependent effect | Activity [15]: Dose-dependent effect | inhibition [16]: 83% | IC50 [17]: 890 nM | IC50 [18]: 21.5 nM | IC50 [19]: 14.5 nM | IC50 [20]: 31 nM | GI50 [21]: 120 nM | Ratio IC50 [22]: 0.34 | Ratio IC50 [23]: 2 | Ratio IC50 [24]: 2 | Ratio IC50 [25]: 15 | IC50 [26]: 3.2 nM | IC50 [27]: 1.7 nM | Activity [28]: Active
